Screening data as filed in PubChem BioAssay.
MsrA inh: bovine MsrA enzyme inhibitors, primary screen, biochemical, absorbance, HTS; Methionine sulfoxide reductase A (Bos taurus); purified bovine MsrA, absorbance read-out; inhibition, % at 15.5 µM; hit rate 0.75% among 360,000; AID 651718, 2012; in the data active = inhibition above about 4.5%
ASAP1 GAP inh: inhibitors of human ASAP1 ArfGAP activity, primary screen, biochemical, fluorescence polarization. Arf-GAP with SH3 domain, ANK repeat and PH domain-containing protein 1 (Homo sapiens), …. ASAP1-stimulated ARF1 GTP hydrolysis, GDP FP detection. inhibition, % at 16.5 µM. hit rate 0.19% among 360,000. AID 624377, 2012; in the data active = inhibition above about 25%
Target sequence (Q9ULH1 325-724 limits assumed): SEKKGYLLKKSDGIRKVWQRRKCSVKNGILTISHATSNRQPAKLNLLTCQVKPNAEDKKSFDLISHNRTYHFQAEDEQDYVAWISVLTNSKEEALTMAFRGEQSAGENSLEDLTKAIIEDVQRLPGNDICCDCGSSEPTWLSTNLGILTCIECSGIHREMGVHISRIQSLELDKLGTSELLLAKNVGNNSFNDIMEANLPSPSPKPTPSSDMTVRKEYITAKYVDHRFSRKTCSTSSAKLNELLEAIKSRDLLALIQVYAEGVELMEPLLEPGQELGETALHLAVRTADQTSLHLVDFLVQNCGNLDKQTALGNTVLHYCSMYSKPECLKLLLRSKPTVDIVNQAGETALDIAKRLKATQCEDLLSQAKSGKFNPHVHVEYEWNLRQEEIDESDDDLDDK
MsrA act: bovine MsrA enzyme activators, primary screen, biochemical, absorbance, HTS; purified bovine MsrA, absorbance read-out; activation, % at 10.6 µM; hit rate 0.3% among 360,000; AID 602163, 2012; in the data active = activation above about 7.5%
ARFGAP1 inhibitor: inhibitors of rat ARFGAP1 GAP activity, primary screen, biochemical, fluorescence polarization, GDP tracer | inhibition, % at 16.5 µM | ADP-ribosylation factor GTPase-activating protein 1 (Rattus norvegicus), Q62848 | hit rate 0.26% among 360,000 | Arfgap1-stimulated ARF1 GTP hydrolysis, GDP FP detection | AID 651572, 2012;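 active = inhibition above a per-plate limit, mean inhibition of low control wells plus 3 SD, cut at about 25% in these data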
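Replicates: Single well per compound | Assay system: Truncated rat Arfgap1 GAP domain | Control set: No-Arfgap1 wells (100%) versus DMSO full-reaction wells (0%) | Times: Enzyme reaction 120 min at 25 °C after 20 min preincubation | Reagent: Human ARF1(Δ1-17)-GTP substrate | Measured by: Tracer-displacement fluorescence polarization with EDTA stop, 620/688 nm | Measure: Percent inhibition of Arfgap1-stimulated GTP hydrolysis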
MsrA activ conf: bovine MsrA activators, retest, confirmation, biochemical, absorbance, HTS | shares compounds with MsrA act | activation, % at 10.6 µM | hit rate 12% among 1,000 | purified bovine MsrA, absorbance read-out; in the data active = activation above about 4%;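 note: enzyme coupled to thioredoxin and thioredoxin reductase with NADPH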
Numbers stand for hits. Shown are actives, neighbours in structure and some others; about 1.4% of the full set was active somewhere.

COc1ccc(N2CCN(c3cc(C(=O)NC4CCCCC4)ncn3)CC2)cc1OC was read as MsrA inh inactive, ASAP1 GAP inh inactive, MsrA act inactive and ARFGAP1 inhibitor inactive.
For O=C(N/N=C/c1ccccc1)c1cccc2ccccc12 the results were MsrA inh inactive, ASAP1 GAP inh inactive, MsrA act inactive and ARFGAP1 inhibitor inactive.
Screening CCc1ccc2c(c1)c1nc(C)sc1n2CC returned MsrA inh inactive, ASAP1 GAP inh inactive, MsrA act 26, ARFGAP1 inhibitor inactive and MsrA activ conf inactive.
CCCOc1cccc(C2/C(=C(/O)c3ccc(OC)cc3)C(=O)C(=O)N2CCN(C)C)c1 (configuration not stated) was read as MsrA inh inactive, ASAP1 GAP inh inactive, MsrA act inactive and ARFGAP1 inhibitor inactive.
`N#Cc1ccc(Nc2nc(NCc3ccccc3)nc3ccsc23)cc1` gave MsrA inh inactive, ASAP1 GAP inh inactive, MsrA act inactive and ARFGAP1 inhibitor inactive.
For O=C(O)c1cccc(Nc2nc(-c3ccccc3)nc3ccccc23)c1 the results were MsrA inh inactive, ASAP1 GAP inh inactive, MsrA act inactive and ARFGAP1 inhibitor inactive.
Screening COc1cc(C=NNC(=O)c2ccccc2-n2cccc2)ccc1O returned MsrA inh inactive, ASAP1 GAP inh inactive, MsrA act inactive and ARFGAP1 inhibitor inactive.
COC(=O)c1ccc(C(C(=O)NC2CCCCC2)N(C(=O)Cc2cccs2)C2CC2)cc1 (configuration not stated) was read as MsrA inh inactive, ASAP1 GAP inh inactive, MsrA act 7.9, ARFGAP1 inhibitor inactive and MsrA activ conf inactive.
For CCC(C)NS(=O)(=O)c1ccc(NC(=O)c2cccs2)cc1 (configuration not stated) the results were MsrA inh inactive, ASAP1 GAP inh inactive, MsrA act inactive and ARFGAP1 inhibitor inactive.
For CC(C)(C)c1ccc2c(c1)N(CC(=O)N1CCCC1)C(=O)CO2 the results were MsrA inh inactive, ASAP1 GAP inh inactive, MsrA act inactive and ARFGAP1 inhibitor inactive.
For Nn1c(SCC(=O)Nc2ccc(F)c(F)c2)nnc1C1CCCCC1 the results were MsrA inh inactive, ASAP1 GAP inh inactive, MsrA act 9.3, ARFGAP1 inhibitor inactive and MsrA activ conf inactive.
COc1cccc(NC(=O)CN(C)CC(=O)NCc2ccc3c(c2)OCO3)c1 was read as MsrA inh inactive, ASAP1 GAP inh inactive, MsrA act 11, ARFGAP1 inhibitor inactive and MsrA activ conf inactive.
Screening CC1Cc2ccccc2N1C(=O)COC(=O)c1cccc(Br)c1 (configuration not stated) returned MsrA inh inactive, ASAP1 GAP inh inactive, MsrA act 24, ARFGAP1 inhibitor inactive and MsrA activ conf inactive.
`O=[N+]([O-])c1ccc(N2CCN(c3cccc(Cl)c3)CC2)cn1` gave MsrA inh inactive, ASAP1 GAP inh inactive, MsrA act inactive and ARFGAP1 inhibitor inactive.
For S=c1[nH]c2cc(Cl)ccc2s1 the results were MsrA inh inactive, ASAP1 GAP inh inactive, MsrA act 12, ARFGAP1 inhibitor inactive and MsrA activ conf 4.8.
Cc1ccc(C(=O)NCC(=O)OCC(=O)/C=C2\N(C)c3ccccc3C2(C)C)cc1C was read as MsrA inh inactive, ASAP1 GAP inh inactive, MsrA act inactive and ARFGAP1 inhibitor inactive.
`COc1cccc(NC(=O)CN(C)C(=O)CCNC(=O)c2ccccc2Cl)c1` gave MsrA inh inactive, ASAP1 GAP inh inactive, MsrA act 8.0, ARFGAP1 inhibitor inactive and MsrA activ conf inactive.
Screening O=C(Nc1nc2ccccc2n1Cc1ccc(Cl)cc1)c1ccco1 returned MsrA inh inactive, ASAP1 GAP inh inactive, MsrA act inactive and ARFGAP1 inhibitor inactive.
COc1ccc(-c2nnn(Cc3ccccc3F)n2)cc1 was read as MsrA inh inactive, ASAP1 GAP inh inactive, MsrA act 16, ARFGAP1 inhibitor inactive and MsrA activ conf inactive.
For Cc1ccccc1OC(=O)n1c(=S)oc2cc(Cl)ccc21 the results were MsrA inh inactive, ASAP1 GAP inh inactive, MsrA act 9.0, ARFGAP1 inhibitor inactive and MsrA activ conf inactive.
